Measurements: ChEMBL document CHEMBL1140384, “Synthesis and structure-activity relationships of suramin-derived P2Y11 receptor antagonists with nanomolar potency” (J Med Chem, 2005)

Assays:
[1] = target: T1, P2Y purinoceptor 11 (Homo sapiens, UniProt Q96G91); assay: Inhibitory concentration against P2Y11 receptor expressed in 1321N1 astrocytoma Cells; (n=7)
T1 sequence (Q96G91 whole entry): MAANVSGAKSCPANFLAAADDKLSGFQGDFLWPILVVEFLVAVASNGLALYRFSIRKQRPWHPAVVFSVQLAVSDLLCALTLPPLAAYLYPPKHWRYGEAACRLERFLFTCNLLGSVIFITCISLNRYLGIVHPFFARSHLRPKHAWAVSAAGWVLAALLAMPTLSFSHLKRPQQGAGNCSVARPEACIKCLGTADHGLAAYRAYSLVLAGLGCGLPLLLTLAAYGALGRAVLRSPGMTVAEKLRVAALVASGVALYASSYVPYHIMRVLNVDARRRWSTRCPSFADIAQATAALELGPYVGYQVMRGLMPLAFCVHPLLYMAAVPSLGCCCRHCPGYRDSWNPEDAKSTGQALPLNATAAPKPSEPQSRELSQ
Procedure, shortened: (§1)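 Human P2Y11 stably expressed in 1321N1 astrocytoma cells (G418 selection), loaded with Oregon Green 488 BAPTA-1/AM (3 µM, 60 min, 25 °C) in Krebs-HEPES. Compound preincubated 30 min at 37 °C before injection of 1 µM ATPγS. Ca2+ fluorescence read at ex 485/em 520 nm for 30 s. IC50 from concentration-inhibition curves; independent experiments each run in triplicate.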

[2] = target: P2X purinoceptor 1 (Rattus norvegicus, UniProt P47824); assay: Inhibitory concentration against rat P2X purinoceptor 1 expressed in Xenopus laevis oocytes; assay type: functional, cell-based, Oocyte
Procedure, shortened: (§2)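 Two-electrode voltage clamp on Xenopus laevis oocytes expressing recombinant rat or human P2X subtypes, recording receptor-mediated currents. IC50 values came from nonlinear least-squares Hill fits to pooled concentration-inhibition data; mean ± SEM from at least three experiments.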

[3] = target: T1, P2Y purinoceptor 11; assay: Inhibitory concentration against P2Y purinoceptor 11 expressed in 1321N1 astrocytoma cells; n=7; assay type: cell-based; procedure, shortened: as §1
[4] = target: T2, P2X purinoceptor 3 (Homo sapiens, UniProt P56373); assay: Inhibitory concentration against human P2X purinoceptor 3 expressed in Xenopus laevis oocytes; assay type: functional, cell-based, Oocyte; procedure, shortened: as §2
T2 sequence (P56373 whole entry): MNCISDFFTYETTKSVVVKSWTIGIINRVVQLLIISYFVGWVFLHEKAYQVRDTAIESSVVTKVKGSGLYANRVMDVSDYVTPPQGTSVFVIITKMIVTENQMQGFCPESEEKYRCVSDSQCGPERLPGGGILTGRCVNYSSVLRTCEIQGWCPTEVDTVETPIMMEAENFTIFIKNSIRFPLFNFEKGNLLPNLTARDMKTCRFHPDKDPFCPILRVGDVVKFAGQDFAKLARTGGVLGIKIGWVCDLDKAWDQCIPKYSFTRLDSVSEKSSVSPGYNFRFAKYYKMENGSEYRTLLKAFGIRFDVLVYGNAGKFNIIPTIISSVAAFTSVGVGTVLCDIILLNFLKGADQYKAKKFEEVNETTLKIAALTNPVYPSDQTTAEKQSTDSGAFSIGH

[5] = target: P2X purinoceptor 4 (Rattus norvegicus) (UniProt P51577); assay: Inhibitory concentration against rat P2X purinoceptor 4 expressed in Xenopus laevis oocytes
[6] = target: T3, P2X purinoceptor 4 (Rattus norvegicus, UniProt P51577); assay: Inhibitory concentration against rat P2X purinoceptor 4 expressed in Xenopus laevis oocytes; assay type: functional, cell-based, Oocyte; procedure, shortened: as §2
T3 sequence (P51577 whole entry): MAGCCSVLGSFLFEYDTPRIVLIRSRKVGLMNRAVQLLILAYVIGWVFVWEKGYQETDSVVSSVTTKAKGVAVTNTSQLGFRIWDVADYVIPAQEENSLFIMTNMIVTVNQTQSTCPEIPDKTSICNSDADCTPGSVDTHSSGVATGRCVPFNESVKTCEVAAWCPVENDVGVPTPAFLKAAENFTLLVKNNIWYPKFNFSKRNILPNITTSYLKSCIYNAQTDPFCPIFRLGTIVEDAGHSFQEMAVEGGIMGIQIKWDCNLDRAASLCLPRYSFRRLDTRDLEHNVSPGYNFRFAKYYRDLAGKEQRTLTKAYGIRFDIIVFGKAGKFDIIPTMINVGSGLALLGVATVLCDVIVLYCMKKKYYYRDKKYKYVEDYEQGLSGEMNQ

[7] = target: T4, P2X purinoceptor 1 (Homo sapiens, UniProt P51575); assay: Inhibitory concentration against human P2X purinoceptor 1 expressed in Xenopus laevis oocytes; assay type: functional, cell-based, Oocyte; procedure, shortened: as §2
T4 sequence (P51575 whole entry): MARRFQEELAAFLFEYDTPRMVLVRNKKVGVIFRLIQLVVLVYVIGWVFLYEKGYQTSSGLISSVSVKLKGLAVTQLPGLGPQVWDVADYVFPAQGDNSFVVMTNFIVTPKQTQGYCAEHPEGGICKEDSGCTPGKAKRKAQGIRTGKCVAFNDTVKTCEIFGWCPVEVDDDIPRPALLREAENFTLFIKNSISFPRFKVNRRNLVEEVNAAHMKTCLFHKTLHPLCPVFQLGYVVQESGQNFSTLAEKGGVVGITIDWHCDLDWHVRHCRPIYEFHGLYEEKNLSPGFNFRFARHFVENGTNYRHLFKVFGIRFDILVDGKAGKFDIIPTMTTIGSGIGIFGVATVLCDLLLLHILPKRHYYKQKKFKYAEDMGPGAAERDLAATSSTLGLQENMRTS

[8] = target: T5, P2Y purinoceptor 11 (Homo sapiens) (UniProt Q96G91); assay: Percent inhibition of agonist-induced calcium mobilization at P2Y purinoceptor 11 recombinantly expressed in human 1321N1 astrocytoma cells at 100 uM dose
T5 sequence (whole entry): T1 sequence (Q96G91 whole entry)

[9] = target: T6, P2Y purinoceptor 1 (Homo sapiens, UniProt P47900); assay: Percent inhibition of agonist-induced calcium mobilization at P2Y purinoceptor 1 recombinantly expressed in human HEK293 cells at 100 uM dose; assay type: functional, cell-based; settings: in the assay text read “native in” for “recombinantly expressed in”
Procedure, shortened: (§3)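 Single 100 µM antagonist dose, preincubated 30 min at 37 °C, in a Ca2+ fluorescence assay (Oregon Green 488 BAPTA-1/AM). Agonists: 31.6 nM 2-MeSADP for native P2Y1 and 3.16 µM UTP for native P2Y2, both in HEK293 cells; 1 µM ATPγS for recombinant P2Y11 in 1321N1 cells. Response expressed as % of agonist control; mean ± SEM, n ≥ 3.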

[10] = target: T6, P2Y purinoceptor 1; assay: Inhibitory concentration against P2Y purinoceptor 1 expressed in 1321N1 astrocytoma Cells; (n=3)
[11] = target: P2Y purinoceptor 2 (Homo sapiens, UniProt P41231); assay: Percent inhibition of agonist-induced calcium mobilization at P2Y purinoceptor 2 recombinantly expressed in human HEK293 cells at 100 uM dose; assay type: functional, cell-based; settings: in the assay text read “native in” for “recombinantly expressed in”; procedure, shortened: as §3
Chain of P2Y purinoceptor 2 (P41231 whole entry): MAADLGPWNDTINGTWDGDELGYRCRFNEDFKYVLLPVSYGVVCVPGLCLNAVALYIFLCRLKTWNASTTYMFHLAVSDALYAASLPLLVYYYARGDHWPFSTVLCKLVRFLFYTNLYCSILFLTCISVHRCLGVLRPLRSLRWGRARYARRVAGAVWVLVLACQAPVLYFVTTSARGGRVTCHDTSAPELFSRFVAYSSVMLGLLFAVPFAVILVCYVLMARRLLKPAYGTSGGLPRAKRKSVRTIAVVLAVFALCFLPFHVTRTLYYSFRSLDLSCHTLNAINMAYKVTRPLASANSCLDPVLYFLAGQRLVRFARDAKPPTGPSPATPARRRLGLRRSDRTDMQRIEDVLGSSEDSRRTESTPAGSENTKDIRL

T6 sequence (P47900 whole entry): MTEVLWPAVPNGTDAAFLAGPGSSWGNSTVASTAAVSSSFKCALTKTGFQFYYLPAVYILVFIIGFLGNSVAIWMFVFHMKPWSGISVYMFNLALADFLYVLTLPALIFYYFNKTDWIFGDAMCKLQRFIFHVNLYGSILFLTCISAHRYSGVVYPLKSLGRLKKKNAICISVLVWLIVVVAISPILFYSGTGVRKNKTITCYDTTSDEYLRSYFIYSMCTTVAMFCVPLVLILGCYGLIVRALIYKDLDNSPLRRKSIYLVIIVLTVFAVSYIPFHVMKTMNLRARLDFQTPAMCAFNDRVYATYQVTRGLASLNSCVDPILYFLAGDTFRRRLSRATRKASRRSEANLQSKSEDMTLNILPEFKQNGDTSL
Chain of P2X purinoceptor 1 (Rattus norvegicus, UniProt P47824) (P47824 whole entry, looked up): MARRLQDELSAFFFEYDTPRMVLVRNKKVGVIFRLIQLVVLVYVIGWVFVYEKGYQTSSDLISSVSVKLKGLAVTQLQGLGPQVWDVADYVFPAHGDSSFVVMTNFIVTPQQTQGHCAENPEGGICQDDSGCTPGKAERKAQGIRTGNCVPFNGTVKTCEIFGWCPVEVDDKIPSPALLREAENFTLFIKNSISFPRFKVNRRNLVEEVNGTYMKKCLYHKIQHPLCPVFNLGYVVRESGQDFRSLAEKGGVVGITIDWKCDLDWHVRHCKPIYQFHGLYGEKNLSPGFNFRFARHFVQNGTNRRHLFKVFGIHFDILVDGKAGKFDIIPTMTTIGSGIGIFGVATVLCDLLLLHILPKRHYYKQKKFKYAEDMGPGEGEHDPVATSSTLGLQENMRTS

- IC50 [1]: 0.457 µM
- IC50 [2]: 0.0813 µM
- Ki [3]: 0.0447 µM
- IC50 [4]: 0.355 µM
- IC50 [5]: > 1 µM
- IC50 [6]: > 1 µM
- IC50 [7]: 0.0631 µM
- inhibition [8]: 96.6%
- inhibition [9]: 63.3%
- IC50 [10]: 1820 µM
- inhibition [11]: 42.8%
Structure (SMILES): O=C(Nc1cccc(C(=O)Nc2cc(C(=O)Nc3ccc(S(=O)(=O)O)c4cc(S(=O)(=O)O)cc(S(=O)(=O)O)c34)ccc2F)c1)Nc1cccc(C(=O)Nc2cc(C(=O)Nc3ccc(S(=O)(=O)O)c4cc(S(=O)(=O)O)cc(S(=O)(=O)O)c34)ccc2F)c1
